The values below come from ChEMBL document CHEMBL3425450, “Neuroactive Steroids. 1. Positive Allosteric Modulators of the (γ-Aminobutyric Acid)A Receptor: Structure-Activity Relationships of Heterocyclic Substitution at C-21” (J Med Chem, 2015).

Converted amounts (≈) assume the structure as drawn. A value given as a limit tells only on which side of the number the result lay.

Series [1] is described as follows: Clearance in human liver microsomes at 10 uM after 60 mins by HPLC-MS/MS analysis. It counts as ADME.
The nature of series [2]: Clearance in rat liver microsomes at 10 uM after 60 mins by HPLC-MS/MS analysis. It counts as ADME.
The nature of series [3]: Clearance in mouse liver microsomes at 10 uM after 60 mins by HPLC-MS/MS analysis. Format: ADME.
A short description of series [4]: Clearance in Sprague-Dawley rat at 5 mg/kg, iv and 20 mg/kg, po by LC-MS/MS analysis. It counts as ADME, organism-based. The settings on record: in vivo. In short, it runs like this:
(§1)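 Rats were dosed i.v. at 5 mpk and orally at 20 mpk. Clearance and oral bioavailability were calculated from mean plasma concentrations of 2 rats.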

A short description of series [5]: Oral bioavailability in Sprague-Dawley rat at 20 mg/kg by LC-MS/MS analysis. Format: ADME, organism-based. The settings on record: in vivo. Summed up:
as §1

Series [6] in a line: Ratio of drug level in brain to plasma in Sprague-Dawley rat at 5 mg/kg, iv after 30 mins by LC-MS/MS analysis. Also noted: dose 5 mg/kg, route intravenous. The settings on record: read-out: BPR. Format: ADME, organism-based. Summed up: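 Brain and plasma were sampled at a single point 30 min after the i.v. 5 mpk dose. The ratio was calculated from mean concentrations of 2 rats.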

A short description of series [7]: Retention time of the compound by LC-MS analysis. Format: physicochemical. In short, it runs like this:
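Eluents were water and acetonitrile, each with TFA, run as a 5 to 95% acetonitrile gradient over 1.5 min at 1.5 mL/min. Capillary voltage was 3.5 kV and fragmentor voltage 50 V.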

For series [8], the target named is GABA-A receptor; agonist GABA site. The experiment in a line: Positive allosteric modulation of recombinant alpha4beta3delta GABAA receptor (unknown origin) expressed in CHO cells assessed as potentiation of GABA-induced channel current treated for 30 s prior to GABA stimulation for 2s by manual patch assay. Format: cell-based, Homo sapiens.
The target of series [9] is GABA-A receptor; anion channel. The experiment in a line: Displacement of [3H]TBPS from GABAA receptor in Sprague-Dawley rat brain cortical membrane after 90 mins by liquid scintillation spectrometry.
Series [10] concerns the target GABA-A receptor; agonist GABA site. In words: Positive allosteric modulation of recombinant alpha1beta2gamma2 GABAA receptor (unknown origin) expressed in LTK cells assessed as potentiation of GABA-induced channel current treated for 30 s prior to GABA stimulation for 2s by Q-patch assay. Format: cell-based, Homo sapiens.
Series [11] can be described thus: Lipophilicity, log D of the compound at 20 uM at pH 7.4 by HPLC-MS/MS analysis. The settings on record: buffer. It counts as physicochemical.
A short description of series [12]: Aqueous solubility of the compound at pH 7.4 by HPLC-MS/MS analysis. It counts as physicochemical. The following applies: buffer.
For series [13], the target named is GABA-A receptor; alpha-1/beta-2/gamma-2 (Homo sapiens) (UniProt P14867+P47870+P18507). The experiment in a line: Selectivity ratio of EC50 for recombinant alpha1beta2gamma2 GABAA receptor (unknown origin) expressed in LTK cells to EC50 for recombinant alpha4beta3delta GABAA receptor (unknown origin) expressed in CHO cells. Format: cell-based.

Regarding `C[C@@]1(O)CC[C@H]2[C@H](CC[C@@H]3[C@@H]2CC[C@]2(C)[C@@H](C(=O)Cn4nccn4)CC[C@@H]32)C1`, the results for the CLhep predicted at 10 µM in series [1], in series [2] and in series [3] were 3.17 mL/min/kg, 45 mL/min/kg and 67.5 mL/min/kg, respectively. This compound also showed a clearance in series [4] of 38.3 mL/min/kg. In addition, the bioavailability in series [5] came out at 27%. Besides, the Kp at 0.5 h in series [6] stood at 1.8. Moreover, the Retention_time in [7] is given as 0.87 min. Further, the EC50 worked out at 240 nM in series [8] and 125 nM in series [10]. Moreover, the IC50 in [9] was 11 nM. Also, in series [11], the logD at 20 µM was 4.6. In series [12], this compound showed a solubility of 7.3 µM (≈ 2.81 µg/mL).
In the case of `C[C@@]1(O)CC[C@H]2[C@H](CC[C@@H]3[C@@H]2CC[C@]2(C)[C@@H](C(=O)Cn4cc5ccncc5n4)CC[C@@H]32)C1`, the results for the CLhep predicted at 10 µM in [1], in series [2] and in [3] were 4.5 mL/min/kg, 55.7 mL/min/kg and 33.8 mL/min/kg, respectively. The clearance in series [4] was 58.3 mL/min/kg. This compound showed a bioavailability in series [5] of 40%. Besides, the Kp at 0.5 h in series [6] worked out at 2.1. The compound also gave a Retention_time in series [7] of 0.75 min. In addition, the EC50 in series [8] was 178 nM; in [10], more than 3000 nM. Moreover, the IC50 in series [9] is 16 nM. Further, in [13], the Ratio EC50 was more than 17. Further, the logD at 20 µM in [11] came out at 4.7. In addition, the concentration in solution in series [12] (solubility) came to 1.2 µM (≈ 0.523 µg/mL).
As for `C[C@@]1(O)CC[C@H]2[C@H](CC[C@@H]3[C@@H]2CC[C@]2(C)[C@@H](C(=O)Cn4cc5ncccc5n4)CC[C@@H]32)C1`, the CLhep predicted at 10 µM was 4.5 mL/min/kg in [1], 55.7 mL/min/kg in series [2] and 60 mL/min/kg in [3]. Further, the clearance in [4] was 73.3 mL/min/kg. Further, in series [5], the bioavailability turned out to be 1.5%. Besides, the Kp at 0.5 h in series [6] turned out to be 1.3. In [7], the Retention_time is listed as 0.81 min. Moreover, the values for the EC50 in series [8] and in series [10] were 343 nM and more than 3000 nM, respectively. In addition, the IC50 in [9] came to 6 nM. Further, the Ratio EC50 in [13] was more than 8. In series [11], this compound displayed a logD at 20 µM of 4.7. In [12], this compound gave a solubility of 12.4 µM (≈ 5.4 µg/mL).
Regarding `C[C@@]1(O)CC[C@H]2[C@@H](CC[C@@H]3[C@@H]2CC[C@]2(C)[C@@H](C(=O)Cn4ncnn4)CC[C@@H]32)C1`, the CLhep predicted at 10 µM was 1.67 mL/min/kg in [1], 14.3 mL/min/kg in series [2] and 33.8 mL/min/kg in [3]. The compound further showed a clearance in [4] of 8.33 mL/min/kg. Further, the bioavailability in series [5] is 67%. Also, in series [6], the Kp at 0.5 h was found to be 2. This compound displayed a Retention_time in series [7] of 0.88 min. Besides, the EC50 turned out to be 292 nM in [8] and 945 nM in series [10]. In addition, the IC50 in series [9] was found to be 31 nM. In [11], this compound gave a logD at 20 µM of 4.5. In addition, in series [12], the solubility was found to be 0.9 µM (≈ 0.348 µg/mL).
Take `C[C@@]1(O)CC[C@H]2[C@H](CC[C@@H]3[C@@H]2CC[C@]2(C)[C@@H](C(=O)Cn4ncnn4)CC[C@@H]32)C1`: the CLhep predicted at 10 µM in series [1] is 5.5 mL/min/kg; in series [2], 39.3 mL/min/kg; in [3] it was 67.5 mL/min/kg. Besides, the clearance in series [4] is 18.3 mL/min/kg. The bioavailability in series [5] worked out at 41%. For the same compound, in series [6], the Kp at 0.5 h was 2.3. In series [7], the Retention_time came to 0.87 min. Moreover, the EC50 in [8] came out at 345 nM; in series [10], 1150 nM. Also, the IC50 in series [9] came out at 6 nM. Also, in series [11], the logD at 20 µM worked out at 4.5. In series [12], this compound yielded a solubility of 2.5 µM (≈ 0.966 µg/mL).
